Tested on: MS2 coat protein
Assay: apparent Kd, MS2 coat protein; higher = weaker binding; RNA-MaP array; FMN 200 µM where present
Outline: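 The apparent Kd is reported as the median of filtered per-cluster binding-curve fits. To get these curves, designs transcribed by stalled E. coli RNA polymerase on Illumina sequencing-chip clusters were titrated with SNAP-549-labelled MS2 coat protein from 0.7 or 1.5 nM, doubling to 3 µM. Titrations were run without and then with constant ligand in 100 mM Tris-HCl pH 7.5, 80 mM KCl, 4 mM MgCl2, BSA, DTT, yeast tRNA and Tween-20, and green signal was normalised to red-channel RNA signal and control-cluster median Fmax.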

[1] = designed as: ON switch for flavin mononucleotide, no ligand
[2] = ligand present: flavin mononucleotide, designed as: ON switch for flavin mononucleotide
[3] = designed as: OFF switch for flavin mononucleotide, no ligand
[4] = ligand present: flavin mononucleotide, designed as: OFF switch for flavin mononucleotide

Row | Sequence | apparent Kd [1] | apparent Kd [2] | apparent Kd [3] | apparent Kd [4]
1 | GACAUGGUCCAGAAGGGCUAUUUAUUUAAGUACGAUUUAGAACAGCAUAGCAGGAUAUGGCUAACAUGAGGAUCACCCAUGUUC | 19.3 nM | 11.9 nM | – | –
2 | GCAGAUCAAGUGAGGAUAUCGUCUACCUCGGUAGACGAGAAGGCACAUGAGGAUCACCCAUGUGAUUGAUCUGC | – | – | 17.6 nM | 23.6 nM
3 | UGAGUGUGAGGAUAUAUGGUAGGGAUGAAGGGAUAGAAUUAGUAGAAGGUACAUGAGGAUCACCCAUGUUAGGA | – | – | 24.4 nM | 21.9 nM
4 | GACUUGGCUACAUGAGGAUCACCCAUGUUUGACUGGAUCGAUCAGGAUAUAGUAAUUUGCAACAAUUAGAAGGGAUAUUUACGG | 65.9 nM | 56.9 nM | – | –
5 | GUCAGACGAGGAUAUAGAUUUGAUAACAUGAGGAUCACCCAUGUGAUCGAUAGAUCAGAUUUAGAAGGCGUCUGAC | – | – | 410 nM | 458 nM
6 | GGAUAGGACAGAGGAUAUACGUGCUAGAGAUACUACCAAAAUUUCCUCACAUGAGGAUCACCCAUGUAGAAGGCUGUCCUAUCG | – | – | 180 nM | 143 nM
7 | GCGAAGAACGAGAAGGCCACUACAUGAGGAUCACCCAUGUCGUGGUGUAUUGGAGGAUAUCGAUCGGCGUCUCAUGAGGACAUA | – | – | 5.35 nM | 5.44 nM
8 | AUCAGCUCGUCAGGAUAUACGUCACUGCGCCAGCAGUGUGGUAAGAUCACAUGAGGAUCACCCAUGUAGAAGGGACGAGCUGAU | – | – | 15 nM | 242 nM
9 | UAAAAGACUAGCAACUAUCUCCACAUGAGGAUCACCCAUGUCUAGGAUAUGAGCAGCAAAGCUGCUUAGAAGGAGACGCUAGUC | – | – | 6.67 nM | 6.88 nM
10 | CACCGUUACACAGGAUAUCUUACAUGAGGAUCACCCAUGUAAUAAAUGAGAAUUUCGAAUGUAUUAGAGAAGGGUGGAAUCGGC | – | – | 37.7 nM | 90.2 nM
11 | GUUGUUACUGAGGAUAUUAUUUUAUUCGAUUGAUAAGAAGGCAGUACAUGAGGAUCACCCAUGUGGGUAGUUUG | – | – | 355 nM | 586 nM
12 | UUGGACGUCGUAGUAUAUGUAGGAUAUUCCUACAUGAGGAUCACCCAUGUUGACAUGGAAGAAGGACAGAAGGACGAUGUCCAU | 144 nM | 6.12 nM | – | –
13 | AGCGGCGCAGACCACCGCAAAACCAGAAGGACAUGAGGAUCACCCAUGUAACAAAACAGGGCGAUGUAGGAUAUGGCAGACCCA | – | – | 13 nM | 13.7 nM
14 | AAUUAAUUAAUUAAUUGCUGACAUACAUGAGGAUCACCCAUGUAGGAUAUCGUCAGGAAUACUGACGAGAAGGACAUAGUCAGC | – | – | 14.9 nM | 16.3 nM
15 | AGCGUGUAAGGAUAUACGUCGGAUAGCGAAUACUGUCCCUAGUAGAAGGUACAUGAGGAUCACCCAUGUGUCCA | – | – | 23.9 nM | 51.8 nM
16 | GUGUACAGAGGAUAUACUGGAGCAUGGAAACAUGCAACUUCACAUGAGGAUCACCCAUGUAGAAGGCUGUACAC | – | – | 17.6 nM | 68.4 nM
17 | GUACCUUAUGAGAAGGCGAUCAUAAAACGUGAUCGAGGAUAUCAUGUAAACAUGAGGAUCACCCAUGUAUGGGUAUUAUGGUAC | 61.7 nM | 18.4 nM | – | –
18 | GGAUCGAAUGUGAGGAUAUGCUGGUCCUUGGAUCAGCAGAAGGCACAUGAGGAUCACCCAUGUCCAAGCGGUCC | – | – | 212 nM | 559 nM
19 | GGAUAGGACAGAGGAUAUACGUGCUAGAGAUACUAGCAAAAUUUCCUCACAUGAGGAUCACCCAUGUAGAAGGCUGUCCUAACG | – | – | 14.7 nM | 497 nM
20 | AAUUAACUCACAGGAUAUAGCAGAGGUCGCGUAAACUUACAGGCGACGAGGCUAGAAGGGUGACCACAUGAGGAUCACCCAUGU | 648 nM | 98.8 nM | – | –
21 | CCGUCGCACCAGAAGGCGUGAUCCACUGCGGCACGAGGAUAUGGUACAUGAGGAUCACCCAUGUCGCGAUGGAAAGCAAUCACG | 151 nM | 24.1 nM | – | –
22 | GCAAUAGCAUGAGGAUAUGCUGGAGUUUAGACAGUAGAAGGCAUGUCAUAAGACAUGAGGAUCACCCAUGUAAUUACAAUAGCA | 45.9 nM | 22.1 nM | – | –
23 | CCUCGUUGGGAGGAUAUCCUUUUGGUUGGAGGAGGAGAAGGCUCGACAUGAGGAUCACCCAUGUGGGAUUUCCU | – | – | 74.8 nM | 211 nM
24 | GGCUACGUUUCGUAGCAGCUAGGUGAGGAUAUUCAAUUUUUCACAUGAGGAUCACCCAUGUAUGUGAAGAAGGCGCCUAGAAAA | 11.7 nM | 4.83 nM | – | –
25 | UGUCAGAUGGUAGGAUAUCCAUAUCGCGUGUCCCUUUCCUAACAUGAGGAUCACCCAUGUCGGUGGGAGAAGGGCCGUAUGGUG | – | – | 13.2 nM | 12.1 nM
26 | CGCUCAAUUACUUAGGAUAGAAUCAGAAGGCGUAACAUGAGGAUCACCCAUGUAUAGACGUGUAACGAGGAUAUGAAUUGAGCG | – | – | 5.36 nM | 5.34 nM
27 | AGAUCACAUGAGGAUCACCCAUGUCAGGAUAUGAUACUAUGUACUUCGGUACAUAGUAUCAGAAGGGAUAUGAA | – | – | 95.2 nM | 193 nM
28 | UGUUACUAGGGAGGAUAUGGGAAGAUACAUGAGGAUCACCCAUGUUUAAGAAUGCCGAGAGGCAACUAGAAGGCCCUAGUACCU | 354 nM | 23.1 nM | – | –

From the EternaBench riboswitch data
